Data set [1] concerns Heart. The data set is described as follows: Antiarrhythmic activity in New Zealand White rabbit isolated atria assessed as reduction of maximum driving frequency after 15 mins. The format is functional, Oryctolagus cuniculus. Put shortly:
(§1)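 Isolated atria stabilized 90 min, paced by 2-ms pulses via platinum electrodes near SA node at 2.5× threshold voltage (threshold found at 240 pulses/min, mean of three). MDF averaged over three determinations. Drug added cumulatively without washout, reading 15 min after each dose, until MDF fell ~60%. Percent decrease in MDF or peak height plotted against log molar concentration and fitted by linear regression. Log ED40 read graphically. Three tissues per compound, averaged with SD.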

Data set [2] in a line: Negative inotropic activity in New Zealand White rabbit isolated atria assessed as reduction of tissue contractility after 15 mins. More on the design: species or system Oryctolagus cuniculus, Cardiac atrium. As to conditions: 0.25 h. Put shortly:
as §1

Data set [3] is described as follows: Selectivity index, ratio of pED40 for tissue contractility to pED40 for maximum driving response in New Zealand White rabbit isolated atria. More on the design: species or system Oryctolagus cuniculus, Cardiac atrium. Put shortly: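 Ratio of ED40 for contractility to ED40 for MDF. Both come from the same cumulative 15-min dosing of paced isolated atria, with three tissues per compound.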

The nature of data set [4]: Octanol-phosphate buffer partition coefficient, log P of the compound. The format is physicochemical. Put shortly: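 Compound stock in octanol-saturated buffer, about 0.05 mg/mL. Shaken with octanol 2 h at 37 °C, 200 oscillations/min, then centrifuged 2000 rpm for 4 min. Buffer-phase UV absorbance at λmax near 300 nm measured before and after. P = (Astd − Aext)/(Aext·f), with f the octanol:buffer volume ratio. Run in triplicate.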

Data set [5] can be described thus: Negative inotropic activity in New Zealand White rabbit isolated atria assessed as reduction of tissue contractility after 15 mins in presence of 4X10'-8 M propranolol. More on the design: species or system Oryctolagus cuniculus, Cardiac atrium. The settings on record: 0.25 h. Put shortly:
as §1

For data set [6], the system named is Heart. Briefly: Antiarrhythmic activity in New Zealand White rabbit isolated atria assessed as reduction of maximum driving frequency after 15 mins in presence of 4X10'-8 M propranolol. The format is functional, Oryctolagus cuniculus. The method, boiled down:
as §1

The nature of data set [7]: Selectivity index, ratio of pED40 for tissue contractility to pED40 for maximum driving response in New Zealand White rabbit isolated atria in presence of 4X10'-8 M propranolol. More on the design: species or system Oryctolagus cuniculus, Cardiac atrium.

From ChEMBL document CHEMBL3243947 (J Med Chem, 1979) come the findings set out here.

Counter-ions that a name gives are not always drawn.

A word on the logP: it is a log measure of how a compound divides between an organic and an aqueous phase. Regarding `Br.CC(C)NCC(O)COc1c(Br)cc(Br)c2ccccc12` (stereo unspecified), the results for the pED40 in data set [1] and in data set [2] were 5.1 and 5.53, respectively. Moreover, the “Selectivity Index” value in data set [3] is on record as 0.4. In addition, the logP in data set [4] came to 2.71.

As for `CC(C)NCC(O)COc1ccc(Cl)c2ccccc12` (stereo unspecified), the results for the pED40 in data set [1] and in data set [2] were 5.2 and 5.26, respectively. Moreover, in data set [3], the “Selectivity Index” value came to 0.9. The logP in data set [4] was 2.

On to `CC(C)NCC(O)COc1ccc(N)c2ccccc12.Cl` (stereo unspecified), for which the results for the pED40 in data set [1] and in data set [2] were 5.02 and 4.92, respectively. In addition, in data set [3], the “Selectivity Index” value was 1.6. The compound also displayed a logP in data set [4] of -0.27.

As to `CC(C)NCC(O)COc1ccc(S(N)(=O)=O)c2ccccc12.Cl` (stereo unspecified), the pED40 is 3.58 in data set [1] and 3.35 in data set [2]. Besides, the “Selectivity Index” value in data set [3] amounted to 1.7. Further, in data set [4], the log partition coefficient (logP) was -0.51.

For `CCCCNCC(O)COc1cccc2ccccc12` (stereo unspecified), the pED40 in data set [1] is 5.64; in data set [2] it was 5.38. In data set [3], the “Selectivity Index” value came to 1.8. Also, the logP in data set [4] worked out at 2.08.

`COCCCNCC(O)COc1cccc2ccccc12` (stereo unspecified): the pED40 in data set [1] is on record as 5.45; in data set [2], 5.4. The “Selectivity Index” value in data set [3] is 1.5. In data set [4], this compound showed a logP of 1.28.

In the case of `Cl.NCCCNCC(O)COc1cccc2ccccc12` (stereo unspecified), the pED40 in data set [1] was determined as 4.5; in data set [2], 4.47. In data set [3], the “Selectivity Index” value is given as 1. Besides, the lipophilicity (logP) in data set [4] was -0.19.

Turning to `Cl.NC(=O)CCCNCC(O)COc1cccc2ccccc12` (stereo unspecified), the pED40 in data set [5] worked out at 4.79; in data set [6], 4.89. Further, the “Selectivity Index” value in data set [7] came to 1.4. For the same compound, the logP in data set [4] was 0.31.

With `Cl.O=C(O)CCCNCC(O)COc1cccc2ccccc12` (stereo unspecified), the results for the pED40 in data set [1] and in data set [2] were 3.41 and 3.02, respectively. Moreover, the “Selectivity Index” value in data set [3] was 2. The compound also came in with a logP in data set [4] of 0.21.

As to `C[N+](C)(C)CCCNCC(O)COc1cccc2ccccc12.Cl.[Cl-]` (stereo unspecified), the values for the pED40 in data set [1] and in data set [2] were 3.08 and 3.06, respectively. Moreover, the “Selectivity Index” value in data set [3] is listed as 1.1. In data set [4], this compound gave a logP of -1.89.

As for `CC(C)NCC(O)COc1ccc(O)c2ccccc12` (stereo unspecified) [4-HYDROXYPROPRANOLOL SULFATE], the pED40 in data set [1] is on record as 4.6; in data set [2] it was 4.39. Also, the “Selectivity Index” value in data set [3] turned out to be 1.8. Moreover, the logP in data set [4] was 0.39.

Take `CC(C)NCC(O)COc1cccc2ccccc12` (stereo unspecified) [PROPRANOLOL]: the results for the pED40 in data set [1] and in data set [2] were 5.43 and 5.21, respectively.
